Bioassay records: PubChem BioAssay, Sanford-Burnham Center for Chemical Genomics
bIAP inhibitor = intestinal alkaline phosphatase (bovine) inhibition. purified bovine IAP, CDP-star luminescence, 30 min. inhibition, % at 20 µM. 190,000 tested, under 10 active. AID 1019;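 active = over 50% inhibition of intestinal alkaline phosphatase at 20 µM in the single-dose screen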
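test system = bovine IAP enzyme | medium = DEA buffer 100 mM, pH 9.8, with MgCl2 1.0 mM, ZnCl2 0.02 mM | detection = luminescence | dosing = single compound dose of 20 µM, 2% DMSO final | incubation = 30 min reaction at room temperature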
bIAP act = increases bovine intestinal alkaline phosphatase activity; purified bovine IAP, CDP-star luminescence, 30 min; hits give high values; fold of DMSO-control signal, blank-subtracted; activation factor at 20 µM; 200,000 tested, 0.17% active; AID 1016;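 active = activation factor of 2 or more at 20 µM, a signal rise over negative controls twice the positive control's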
hIAP act = human IAP activation; activation factor at 10 µM; purified human IAP, CDP-Star luminescence, 30 min; hits give high values; 1 = vehicle-only enzyme, 0 = enzyme-free background; 330,000 tested, 0.16% active; P09923;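 active = activation factor of the enzyme at least 2-fold when tested at 20 µM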
Target sequence (P09923 whole entry, looked up): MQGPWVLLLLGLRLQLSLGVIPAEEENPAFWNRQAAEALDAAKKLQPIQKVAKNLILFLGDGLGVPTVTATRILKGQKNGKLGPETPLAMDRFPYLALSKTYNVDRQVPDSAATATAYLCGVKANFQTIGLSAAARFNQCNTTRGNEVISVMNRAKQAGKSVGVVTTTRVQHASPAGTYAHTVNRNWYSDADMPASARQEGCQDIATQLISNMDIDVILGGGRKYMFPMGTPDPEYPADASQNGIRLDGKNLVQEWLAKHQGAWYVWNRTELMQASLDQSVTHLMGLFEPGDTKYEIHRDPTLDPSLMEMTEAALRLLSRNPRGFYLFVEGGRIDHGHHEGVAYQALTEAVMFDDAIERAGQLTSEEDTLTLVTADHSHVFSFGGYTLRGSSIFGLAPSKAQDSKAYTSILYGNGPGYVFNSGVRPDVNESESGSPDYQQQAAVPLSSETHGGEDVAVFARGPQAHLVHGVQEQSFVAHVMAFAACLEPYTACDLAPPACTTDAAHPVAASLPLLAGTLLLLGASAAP
hIAP inh = blocks human intestinal alkaline phosphatase | purified IAP, CDP-Star luminescence, 30 min | inhibition, % at 10 µM | 330,000 tested, 0.12% active;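 active = inhibition reaching a set limit with compound at 10 µM in the primary screen, cut at about 35% in these data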
mIAP act = mouse IAP activation; muIAP, CDP-Star luminescence, 30 min; hits give high values; 1 = vehicle-only enzyme signal, 0 = enzyme-free wells; activation factor at 10 µM; 330,000 tested, 0.24% active; AID 2805;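 active = activation factor of at least 2 at 20 µM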
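System: Mouse IAP enzyme | Also added: CDP-Star substrate | Dosing: Compounds dispensed in DMSO | Schedule: 30 min enzyme-substrate-compound incubation at room temperature | Technique: Chemiluminescence readout | Control set: DMSO-only wells and no-enzyme negative control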
mIAP block = blocks mouse intestinal alkaline phosphatase | inhibition, % at 10 µM | 330,000 tested, 0.2% active | purified mouse IAP, CDP-Star luminescence, 30 min;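 active = inhibition of at least 40% at 10 µM in the primary screen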
mIAP inh confirm = mouse IAP inhibition confirmation; purified mouse IAP, CDP-Star luminescence, 30 min; 11,000 tested, 4.7% active; shares compounds with mIAP block; AID 434971; inhibition, % at 10 µM;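 active = inhibition of at least 40% at 10 µM in either of the two replicates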
Hits are given with their value; - = inactive; . = no result shown. Most compounds without a hit are left out; they make up all but 0.72% or so of the library.

SMILES | bIAP inhibitor | bIAP act | hIAP act | hIAP inh | mIAP act | mIAP block | mIAP inh confirm
COc1ccc(NC(=O)NC23CC4(C)CC(C)(CC(C)(C4)C2)C3)cc1 | - | - | - | - | 3.1 | - | -
Cc1ccc(S(=O)(=O)Nc2csc(C)c2C(=O)O)cc1 | . | . | - | - | - | - | .
C#CCOCCOCCOCCNc1nc(N2CCN(C(=O)CCCCCCCCCCNC(=O)Cn3cc(CCCCCN)nn3)CC2)nc(N2CCN(C(=O)CCCCCCCCCCNC(=O)Cn3cc(C[C@@H](C)O)nn3)CC2)n1 | . | . | - | - | 2.13 | - | -
O=C(COc1ccccc1C(=O)NCc1ccccc1)Nc1ccccc1 | . | . | - | - | - | - | .
CCCCNC(=O)C(C1CCCCC1)N(CCN(C)C)C(=O)CCCN1C(=O)NC(c2ccc(-c3ccccc3)cc2)C(C(=O)OCc2ccccc2)=C1C (stereo not drawn) | . | . | . | . | 2.67 | - | -
CC(=O)Nc1ccc(S(=O)(=O)Nc2ccccn2)cc1 | - | - | - | - | - | - | .
COc1ccc(C(=O)NC2=Nc3ccccc3N=C(C)C2c2ccccc2)cc1 (stereo not drawn) | . | . | - | - | - | - | .
CC(=O)Oc1cc2cccc(OC(C)=O)c(=O)c2c(OC(C)=O)c1OC(C)=O | - | - | - | - | - | 45 | 49
Cc1ccc(OCC(=O)Nc2cccc(O)c2)cc1C | - | - | - | - | - | - | .
COC(=O)c1ccc(NC(=S)NC2CC2)cc1 | - | - | - | - | - | - | .
O=c1c(O)c(-c2ccc(O)c(O)c2)oc2cc(O)cc(O)c12 | . | . | - | - | - | 83 | 91
COc1cccc(NC(=O)C2CCN(Cc3cnn(-c4ccccc4)c3-n3cccc3)CC2)c1 | - | 4 | - | - | 2.8 | - | -
CCOC1=C/C(=C/c2c(N)n3nc(CC(=O)N4CCCCC4)sc3nc2=O)C=CC1=O | . | . | - | - | - | - | .
NC(=O)C1CCN(C(=O)CN(C2CCCCC2)S(=O)(=O)c2ccc(F)cc2)CC1 | . | . | - | - | - | - | .
Cc1cc(C)cc(C(=O)N(NC(=O)Nc2ccc(Cl)cc2)C(C)(C)C)c1 | - | - | - | - | 4.35 | - | -
COc1ccccc1NS(=O)(=O)c1cccc(NC(=O)Nc2ccc(Cl)cc2)c1 | - | - | - | - | 2.1 | - | -
Cc1cc(-c2csc(NC(=O)c3ccc(=O)[nH]c3)n2)c(C)n1Cc1ccccc1 | - | - | - | - | - | - | .
O=c1c2ccccc2nc(N/N=C/c2ccc(O)cc2)n1O | - | - | - | - | - | - | .
CC(=O)c1sc2nc(-c3ccco3)ccc2c1N | . | . | - | - | - | 58.7 | 63.0
O=C(Nc1cccc(S(=O)(=O)N2CCCCC2)c1)Nc1ccc(Cl)cc1Cl | - | - | - | - | 5.4 | - | -
COc1ccc(NC(=O)CSc2nc3ccccc3c(=O)n2CCCO)cn1 | . | . | - | - | - | - | .
Cc1ccccc1-c1nnc(SC(C)C(=O)NC2CCCC2)o1 (stereo not drawn) | . | . | - | - | - | - | .
NS(=O)(=O)c1ccc(-c2ccc(/C=N/NC(=O)c3ccc([N+](=O)[O-])cc3)o2)cc1 | . | . | - | - | - | 42 | 45
C[C@H](CO)N1C[C@H](C)[C@@H](CN(C)C(=O)NC2CCCCC2)Oc2ccc(NC(=O)Nc3ccccc3)cc2C1=O | . | . | - | - | 2.6 | - | -
O=C(O)CC(C(=O)O)N1C(=O)/C(=C/C=C/c2ccco2)SC1=S (stereo not drawn) | . | . | - | - | - | 74 | 80
SMILES | bIAP inhibitor | bIAP act | hIAP act | hIAP inh | mIAP act | mIAP block | mIAP inh confirm
O=C(N/N=C\c1ccc(O)c([N+](=O)[O-])c1)C1COc2ccccc2O1 (stereo not drawn) | . | . | - | - | - | - | .
CC1Cn2c(nnc2-c2ccc(F)cc2)S1 (stereo not drawn) | - | - | - | - | - | - | .
NS(=O)(=O)c1ccc(N=Nc2c(=O)[nH]n3c(=O)c4c([nH]c23)CCCC4)cc1 | . | - | - | - | - | 48 | 63
COCCN(C(=O)Cc1cccs1)C(C(=O)NC1CCCC1)c1ccc(OC)c(OC)c1 (stereo not drawn) | - | - | - | - | - | - | .
CC(=O)Nc1ccc(S(=O)(=O)Nc2nc3ccccc3nc2Nc2ccc(C(=O)O)c(O)c2)cc1 | . | . | - | - | - | 41.9 | 50.1
Cc1cc(=O)n2[nH]c(-c3ccsc3-n3c(C)ccc3C)cc2n1 | . | . | - | - | - | 50 | 59
CCCNC(=O)c1onc(CS(=O)(=O)c2cc(C)cc(C)c2)c1C(=O)NCCC | . | . | - | - | - | - | .
O=C(CCN1C(=O)/C(=C\c2ccco2)SC1=S)Nc1ccc(C(=O)O)c(O)c1 | . | . | - | - | - | 56 | 76
S=C(NCc1ccc(Cl)cc1Cl)NC1CCCCC1 | - | - | - | - | 5.4 | - | -
O=S(=O)(c1cc(O)ccc1O)c1cccc2c(S(=O)(=O)c3cc(O)ccc3O)cccc12 | . | . | - | - | - | 65 | 58
O=C1NC(=Nc2ccc(O)cc2)S/C1=C/c1ccco1 | - | - | - | - | - | 56.9 | 77.0
O=C(O)CNC(=O)c1ccccc1F | - | - | - | - | - | - | .
CCN1/C(=C/C=C/c2oc3ccc(-c4ccccc4)cc3[n+]2CC)Oc2ccc(-c3ccccc3)cc21 | - | - | - | - | - | 65 | 50
CCCCCOc1ccc(C(=O)CCC(=O)NNC(=O)c2ccncc2)cc1 | . | . | - | - | 2.8 | - | -
CC(C)(C)NS(=O)(=O)c1ccc(NC(=O)C2CC(=O)N(CCc3ccc(F)cc3)C2)cc1 (stereo not drawn) | . | . | - | - | - | - | .
CC1CCCN(C(=O)COC(=O)c2cc(Br)ccc2O)C1 (stereo not drawn) | . | . | - | - | - | - | .
Cc1cccc(OCCC(=O)NNC(=O)c2ccoc2C)c1 | . | . | - | - | - | - | .
O=[N+]([O-])c1ccccc1NC(=S)N/N=C/c1ccc(O)c(O)c1 | - | - | - | - | - | 75 | 72
O=C(CN1CCN(c2ccccc2F)CC1)c1ccc(O)c(O)c1 | . | . | - | - | - | 45.3 | 50.6
O=C1NC(=Nc2ccc3ccccc3c2)S/C1=C/c1ccco1 | - | - | - | - | - | 56.5 | 57.1
O=C(NC1CC2CCC(C1)N2C(=O)NC1CCCCC1)NC12CC3CC(CC(C3)C1)C2 (stereo not drawn) | - | - | - | - | - | - | .
COc1cc(/C=C/C(=O)CC(=O)/C=C/c2ccc(O)c(OC)c2)ccc1O | - | - | . | . | - | 58 | 49
OC[C@@H]1[C@@H](c2ccccc2)C(c2ccccc2)=NN1c1ccccc1 | . | . | . | . | 2.3 | - | -
